Measurements as given in the EternaBench riboswitch data.

Tested on: MS2 coat protein
Test: apparent Kd, MS2 coat protein; higher = weaker binding; RNA-MaP array; FMN 200 µM where present
How it was run: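 The apparent Kd is reported as the median of filtered per-cluster binding-curve fits. To get these curves, designs transcribed by stalled E. coli RNA polymerase on Illumina sequencing-chip clusters were titrated with SNAP-549-labelled MS2 coat protein from 0.7 or 1.5 nM, doubling to 3 µM. Titrations were run without and then with constant ligand in 100 mM Tris-HCl pH 7.5, 80 mM KCl, 4 mM MgCl2, BSA, DTT, yeast tRNA and Tween-20, and green signal was normalised to red-channel RNA signal and control-cluster median Fmax.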

[1] = designed as: OFF switch for flavin mononucleotide, no ligand
[2] = ligand present: flavin mononucleotide, designed as: OFF switch for flavin mononucleotide
[3] = designed as: ON switch for flavin mononucleotide, no ligand
[4] = ligand present: flavin mononucleotide, designed as: ON switch for flavin mononucleotide

CACCGUUAAGUAGGAUAUCGUACAUGAGGAUCACCCAUGUAAUAAAUGAGAAUUUCGGAUGUAUGCGAGAAGGACUAAAUCGGC
apparent Kd [1]: 49.3 nM | apparent Kd [2]: 43 nM

GUGUUUGAUGAGGAUAUCGUUGUGGGUAUAUAGCGAGAAGGCAUUACAUGAGGAUCACCCAUGUAGUGUGGGUU
apparent Kd [1]: 26.2 nM | apparent Kd [2]: 49.4 nM

UGAAUGUGAGGAUAUGGUGAGUAGUGCCUGAGCGCUGCUCACCAGAAGGCACAUGAGGAUCACCCAUGUACUUG
apparent Kd [1]: 66.9 nM | apparent Kd [2]: 215 nM

GGACGUCACAUGAACAUGAGGAUCACCCAUGUAACUAGACAUGAGGAUAUGGAUCCUAAUUGGAUCCAGAAGGCAUGGACGUCC
apparent Kd [3]: 199 nM | apparent Kd [4]: 32.1 nM

AGCAUGCUAGGAUAUACGAAACAUUAGGGUUCUUUGUAUAAACAUGAGGAUCACCCAUGUAGAAGGAGCGUGCA
apparent Kd [1]: 46.1 nM | apparent Kd [2]: 169 nM

UCUCGUUUCGCAGGAUAUGCUGGUCGGUCAUAAACCGGCCACAUGAGGAUCACCCAUGUGCCACAGCAGAAGGGUGACACUAGA
apparent Kd [3]: 543 nM | apparent Kd [4]: 59 nM

GCAACGCCUGACAUGAGGAUCACCCAUGUUAGAUUGUUAUGUCAGGAUAUUGUCUAGAAACUAGACAAGAAGGGAUGCGUUGCU
apparent Kd [3]: 304 nM | apparent Kd [4]: 21.8 nM

GUGGUCAGACAUGAGGAUCACCCAUGUGGAAUAAAUAACACACAGGAUAUCAAAUAUAAAAUAUAUGAGAAGGGUGGAUUGGUG
apparent Kd [4]: 224 nM

AGUAACAUGCUCAACAUGAGGAUCACCCAUGUACUCUCUUGUAAGGAUAUACAAUCGUAUUGAUAGUAGAAGGUACCAAUUAAG
apparent Kd [3]: 52.7 nM | apparent Kd [4]: 51.9 nM

UUAAAUCAUGUAGGAUAUGCAUGGCGAAGCUACGCAGAAGGACAUGAGGAUCACCCAUGUUAUAGGUACCCAGUUCGGUGCCAA
apparent Kd [1]: 115 nM | apparent Kd [2]: 200 nM

AUAUAUAUAUAGAAGGUGCCAGCGAGAGCUGCACAUGAGGAUCACCCAUGUUGUCGGUGACGACGCAAGGAUAUAUAUAUAUAU
apparent Kd [3]: 34 nM | apparent Kd [4]: 15.4 nM

GGAUGAUUAAUAGGAUAUUAGUUGUAAAAUGGUUAAGAAGGAUUAAUGAUUUAAACGACCAGUUACAUGAGGAUCACCCAUGUA
apparent Kd [3]: 21.6 nM | apparent Kd [4]: 18.9 nM

GCAUCCCAUGUCAGGAUAUGCUGUACCUUGGUACAGCAGAAGGGACAUGAGGAUCACCCAUGUGCCUAGGAUGC
apparent Kd [1]: 51.2 nM | apparent Kd [2]: 438 nM

AAGUCAGCAGGAUAUGCGAUGGUGGGCUAGGUAGCUUGCCCACAUGAGGAUCACCCAUGUAGAAGGGCUGGCUA
apparent Kd [1]: 72 nM | apparent Kd [2]: 48.7 nM

CCUGAGUGUCUAGGAUAUGCAUACCCGAGCUUUGCAGAAGGAGACAUGAGGAUCACCCAUGUGGACUUGGCAGGUCUCGCACCA
apparent Kd [1]: 5.91 nM | apparent Kd [2]: 7.59 nM

AAAUUGCUAGAGGAUAUCGGAUAGGAUCUAUUGCGAGAAGGUUGGACAUGAGGAUCACCCAUGUUCUGUUGGGA
apparent Kd [1]: 25.8 nM | apparent Kd [2]: 25.8 nM

CGAAAUGAUAGAGGAUAUGUUUAACAUGAGGAUCACCCAUGUGACAUGGGAUUAAUAUAUAACUUACAGAAGGCUAUUCAAUCG
apparent Kd [1]: 38.7 nM | apparent Kd [2]: 52.1 nM

UUACUGUAAUAGAAGGGUAUUUGGGUAGUACAUGAGGAUCACCCAUGUUUUAUAGGAUAUGUUUAUAGUUUUUAAUCAAGUUUA
apparent Kd [1]: 85.1 nM | apparent Kd [2]: 62.3 nM

CGGAGACAUGAGGAUCACCCAUGUGAGGAUAUGCAAGCCCGACUGAUCGUUAGCCUAUGUAGAAGGCACGGGUC
apparent Kd [1]: 21.3 nM | apparent Kd [2]: 20 nM

UUGGACGUCGUAGGAUAUGUAGGAUUCUCCUACAUGAGGAUCACCCAUGUUGACAUGGAGGACGGACAGAAGGACGGUGUCCAU
apparent Kd [3]: 14.1 nM | apparent Kd [4]: 5.64 nM

CGCUACUACCAGAAGGACAUGAGGAUCACCCAUGUAGGAUAUGGGUUACACGUUCCUGUGAAUUGUUACUACGCUACGUAUGCG
apparent Kd [3]: 401 nM | apparent Kd [4]: 21.5 nM

AGAGAGAGCACAGGAUAUCCGCGCACAUGUAGCGGAGAAGGGUGACCUUUUUGCACAUGAGGAUCACCCAUGUCCAGCACCACA
apparent Kd [3]: 39.7 nM | apparent Kd [4]: 21.7 nM

CGAUAACAUAGUUAUCCGUAGCGAACAUGAGGAUCACCCAUGUAGGAUAUGUUACUAAACUAGUAACAGAAGGACAUGAGUCUU
apparent Kd [1]: 34.9 nM | apparent Kd [2]: 263 nM

GGGCGACAUGAGGAUCACCCAUGUAACCAAAACGAAGGAUAUGGGCCUGAACGUCCAGGACUAGAAGGUCGGAAAC
apparent Kd [3]: 22 nM | apparent Kd [4]: 18 nM

CCGAAUAAGCAGGAUAUCGUAUCGGAAACGAUACGAGAAGGGCUAACAUGAGGAUCACCCAUGUUCCUUAACGG
apparent Kd [1]: 22.1 nM | apparent Kd [2]: 23.5 nM

ACAGCUGAAGGAUAUACUUGGAAAAAAAAAAAAAAAAAAAAACAUGAGGAUCACCCAUGUAGAAGGUCAGCUGA
apparent Kd [1]: 52.9 nM | apparent Kd [2]: 78.5 nM

GCCAUCAUAUGAGGAUAUGACACCGAAACGGUGUCAGAAGGCAUGUCGAUAGACAUGAGGAUCACCCAUGUUUAGAUGAUGGCA
apparent Kd [3]: 104 nM | apparent Kd [4]: 21.5 nM

GUAUCGUGAGGAUAUCAUGAUUGACUUUUGUUUUGUCAGCGUGAGAAGGCACAUGAGGAUCACCCAUGUGAUUA
apparent Kd [1]: 22.3 nM | apparent Kd [2]: 52.9 nM

ACAAAUGGAGGAUAUACAUGAGGAUCACCCAUGUUUAUCCUACAUAUGUGAUACUCAUGUAGAAGGCCAUAUGA
apparent Kd [1]: 12.7 nM | apparent Kd [2]: 12.5 nM

AAGGGUUGUGAGGAUAUGGCUUACCAAUUGGUACCAGAAGGCGCUACAUGAGGAUCACCCAUGUGGGUCGUCCC
apparent Kd [1]: 51.8 nM | apparent Kd [2]: 82.9 nM

UAAUUAAUAAGAUCAAUUAAUUAACAUGAGGAUCACCCAUGUGAGGAUAUCAGCUCGAUUAGAGCUGAGAAGGCACAAUAAUUA
apparent Kd [1]: 43.2 nM | apparent Kd [2]: 102 nM

GUGUAGUGAGGAUAUACAUGAGGAUCACCCAUGUGAAUAAGAUAGAAUAAGAUAAAGUGUAGAAGGCAUAGUGU
apparent Kd [1]: 40.2 nM | apparent Kd [2]: 31.5 nM

GUACCUUAUGAGAAGGCGAUCAUAAAACAUGAUCGAGGAUAUCAUGUAAACAUGAGGAUCACCCAUGUAUGGGUAUUAUGGUAC
apparent Kd [3]: 68.7 nM | apparent Kd [4]: 17.5 nM

CCAGGCUUCGAGAAGGACAUGAGGAUCACCCAUGUGCGUGUAAAACAGCCGUGAGGCUGCAUCAUGUAGGAUAUCGGAGUCUGC
apparent Kd [1]: 293 nM | apparent Kd [2]: 88.9 nM

ACAUUUGGAGGAUAUACCGCUAAGUCAAAUGCAGACCUCCCACAUGAGGAUCACCCAUGUAGAAGGUCAUCUGG
apparent Kd [1]: 17.1 nM | apparent Kd [2]: 17.6 nM

CGCUACGUUUCGUAGCAGUGUCAUCGAGAAGGCCCUGACAUGAGGAUCACCCAUGUUGUUACAUGGGAGGAUAUCGAUGAUACC
apparent Kd [3]: 12.2 nM | apparent Kd [4]: 5.25 nM

AUUGUUCGAGAGAAGGGAACAUGAGGAUCACCCAUGUUACCUCACCCGGUGACGGAACUCCAAGUUCAGGAUAUCUCGAGCGAU
apparent Kd [1]: 7.64 nM | apparent Kd [2]: 16 nM

GGGUGGCGUAUAGGAUAUAUGGUACAUGAGGAUCACCCAUGUACAUAUGAUGUUCAUGUUUGUGUAUAGAAGGAUACGUCGGGA
apparent Kd [3]: 9.44 nM | apparent Kd [4]: 8.86 nM

GUCAGCUCGUGAGGAUAUACAACACUGCUUCUGCAGUGUAUUAAGAUCACAUGAGGAUCACCCAUGUAGAAGGCACGAGCUGAU
apparent Kd [1]: 12.8 nM | apparent Kd [2]: 234 nM

ACAUGCAUAGCGAUAUGAUCGAGAGAUCAUGUCGCUAAAGUUAGAAGGACAUGAGGAUCACCCAUGUAGGAUAUGGGUGCAUGA
apparent Kd [3]: 641 nM | apparent Kd [4]: 48.7 nM

CUUAUGUGAGGAUAUGUACAGAAAAAAAAGGGUGUAACUGUACAGAAGGCACAUGAGGAUCACCCAUGUGCAUU
apparent Kd [1]: 60.8 nM | apparent Kd [2]: 50.4 nM

UGAACUAUGUAGAAGGCCCACAUUAAUAUGUAGGGAGGAUAUACAUGAGGAUCACCCAUGUAAAGAGCAAGAGGAUUUAACAGA
apparent Kd [1]: 10.3 nM | apparent Kd [2]: 21.7 nM

CGUUGUUGCGCAGGAUAUGCAUUGGAUUACAAUGCAGAAGGGCGAUUACAUGAGGAUCACCCAUGUGUCGACAAUAAGGAAGAG
apparent Kd [3]: 35.9 nM | apparent Kd [4]: 34 nM

GUGGAGUACGUAGGAUAUGUAGGAUAUUCCUACAUGAGGAUCACCCAUGUUUACAUGGAAGAAGGACAGAAGGACGUGCUCCAG
apparent Kd [3]: 1430 nM | apparent Kd [4]: 14.3 nM

AAAAAACAUGAGGAUCACCCAUGUGAGGAUAUCACUAGUCAGUCCUCAGAGUGAGUACUGAGAAGGCACAUAAA
apparent Kd [1]: 86.9 nM | apparent Kd [2]: 54.3 nM

AGCCAAGCAGGAUAUGCACGUAAUAACAUGAGGAUCACCCAUGUGACCGAUUUAUGUUCUGCAGAAGGGCUUGGAA
apparent Kd [1]: 60.3 nM | apparent Kd [2]: 63.5 nM

AUAAUGAGAGGAUAUACAUGAGGAUCACCCAUGUUUUUAUCACGUCGUGCUCCAUUACGUAGAAGGCUCAUUUA
apparent Kd [1]: 36.3 nM | apparent Kd [2]: 53.7 nM

AUAAAACAUGAGGAUCACCCAUGUAAAAAUAUGGGAGGAUAUGCGAAAUAAAAUAAAUAAGCAGAAGGCCUAAAAA
apparent Kd [3]: 50.4 nM | apparent Kd [4]: 23.7 nM

ACGGCUAACCCAGUUUGAAUCUCAAGAAGGGUACACUGGGCAAGGUACAUGAGGAUCACCCAUGUACAGGAUAUUGAGAUGAGA
apparent Kd [1]: 48.4 nM | apparent Kd [2]: 74 nM

GGCACACAUGAGGAUCACCCAUGUGAGGAUAUGGUGCGAUCGUCGAAAGACGAUAGCACCAGAAGGCACAUGCC
apparent Kd [1]: 18.2 nM | apparent Kd [2]: 39.5 nM

ACUUGUAAGCAGAAGGCAGUCAUAGUAUUCGUCAUGUAGACAUGAGGAUCACCCAUGUAUAGUACUGAGGAUAUGCUUCGAUAG
apparent Kd [1]: 19.3 nM | apparent Kd [2]: 21.7 nM

GUUAGACAUGAGGAUCACCCAUGUGAGGAUAUGAUGCGAUCGUGAUGAAAUGAUCGCAUCAGAAGGCACAUAUG
apparent Kd [1]: 153 nM | apparent Kd [2]: 423 nM

GUAGCAUACAGAGGAUAUUCAAACCACAAAAGUGGACAUGAGGAUCACCCAUGUGGCGAAAGCCGGGAGAAGGCUGAAUGCUAC
apparent Kd [3]: 15.9 nM | apparent Kd [4]: 14.3 nM

UUGGACGUCGUAGGAUAUGUAGGAUAUUACUACAUGAGGAUCACCCAUGUUGACAUGGAAGAAGGACAGAAGGACGAUGUCCAU
apparent Kd [3]: 638 nM | apparent Kd [4]: 6.52 nM

CAUGUCCUCACAGGAUAUGCACCACUUUGUGGUGCAGAAGGGUGAAUACAUGAGGAUCACCCAUGUGGACAUGAUAUAUUUAAU
apparent Kd [3]: 1140 nM | apparent Kd [4]: 72.2 nM

GGGCCCGGAGGAUAUACAAUUUUGGGCCGAAAGGCCCGGGUACAUGAGGAUCACCCAUGUAGAAGGCCGGGUUU
apparent Kd [1]: 31.9 nM | apparent Kd [2]: 311 nM
